Test [1] deals with MCF7. As to the kind of experiment: Cytotoxicity against human MCF7 cells at 100 uM after 96 hrs by MTT assay. Format: functional, cell-based. (In general: Tetrazolium assays rely on reduction of a dye to a coloured formazan, in cell work by metabolically active cells.)
Test [2] concerns MCF7. Briefly: Cytotoxicity against human MCF7 cells assessed as suppression of SP-positive cells at 10 uM after 90 mins by Hoechst staining-based FACS analysis (reference value: 2.71%). Format: functional. Background: In flow cytometry, cells or beads pass a laser one at a time.
Test [3] has as its system MCF7. As to the kind of experiment: Induction of apoptosis in human MCF7 cells assessed as necrotic cells at 10 nM after 96 hrs by annexinV/propidium iodide staining-based flow cytometric analysis (reference value: 2.89 %). Type of test: functional.
Test [4] relates to MCF7. As to the kind of experiment: Induction of apoptosis in human MCF7 cells assessed as early apoptotic cells at 10 nM after 96 hrs by annexinV/propidium iodide staining-based flow cytometric analysis (reference value: 3.05 %). Format: functional.
For test [5], the system named is MCF7. Briefly: Induction of apoptosis in human MCF7 cells assessed as viable cells at 10 nM after 96 hrs by annexinV/propidium iodide staining-based flow cytometric analysis (reference value: 89 %). Format: functional. Conditions: MCF7, 96 h, read-out: Activity.
Test [6] has as its system MCF7. As to the kind of experiment: Cytotoxicity against human MCF7 cells assessed as suppression of SP-positive cells at 10 nM after 90 mins by Hoechst staining-based FACS analysis (reference value: 2.71%). Format: functional. The method in brief: (§1)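 Side-population assay. MCF-7 cells (1 × 10^6) trypsinized, washed three times in PBS and resuspended in HBSS with 2% FBS and 10 mM HEPES. Incubated with Hoechst 33342 (5 μg/mL) at 37 °C for 90 min with or without compound (1 or 10 nM). FTC (10 μM) used as control. SP fraction gated by flow cytometry. At least three independent experiments.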

Test [7] has as its system MCF7. As to the kind of experiment: Cytotoxicity against human MCF7 cells assessed as suppression of SP-positive cells at 1 nM after 90 mins by Hoechst staining-based FACS analysis (reference value: 2.71%). Type of test: functional. The method in brief:
as §1

In test [8] the test system is MCF7. As to the kind of experiment: Cytotoxicity against ABCG2-positive human MCF7 cells after 96 hrs by Western blot analysis. Format: functional, cell-based. Conditions: in the assay text read “FACS analysis” for “Western blot analysis”. The method in brief: (§2)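 ABCG2+ subpopulation counted by flow cytometry. MCF-7 cells (2.0 × 10^4) treated 96 h, trypsinized, washed in PBS and resuspended in HBSS with 2% FBS and 10 mM HEPES (10^6/100 μL). Labelled with anti-ABCG2 (5D3) for 30 min, then PE anti-mouse IgG for 15 min. PI (2 μg/mL) added to exclude dead cells. Total ABCG2+ cell number reported as mean ± SD of at least three independent experiments.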
In general terms: A western blot detects proteins with antibodies after separation by electrophoresis.

Test [9] concerns MCF7. As to the kind of experiment: Induction of apoptosis in human MCF7 cells assessed as late apoptotic cells at 10 nM after 96 hrs by annexinV/propidium iodide staining-based flow cytometric analysis (reference value: 5.02 %). Format: functional.
Test [10] concerns MCF7. As to the kind of experiment: Induction of apoptosis in human MCF7 cells assessed as caspase 7 cleavage at 1 nM after 96 hrs by Western blot analysis. Format: functional, cell-based. The essentials:
(§3)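 MCF-7 cells (2.0 × 10^5) exposed to 1 nM for 24, 48, 72 and 96 h; 10 nM paclitaxel as control. Lysed in RIPA (pH 8) with protease and phosphatase inhibitors; 40 μg protein per lane run on 10% SDS-PAGE and transferred to PVDF. Blocked in 5% milk/TBST 1 h; primary antibody overnight at 4 °C. Anti-ABCG2 1:100, anti-PARP and anti-caspase-7 each 1:1000. ECL detection.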

The subject of the next test is PANC-1. Briefly: Cytotoxicity against human PANC1 cells after 96 hrs by MTT assay. Format: functional, cell-based. The settings on record: PANC-1, 96 h.
For test [11], the system named is MCF7. As to the kind of experiment: Cytotoxicity against human MCF7 cells after 48 hrs by MTT assay. The settings on record: MCF7, 48 h.
The subject of test [12] is MCF7. As to the kind of experiment: Induction of apoptosis in human MCF7 cells assessed as late apoptotic cells at 1 nM after 96 hrs by annexinV/propidium iodide staining-based flow cytometric analysis (reference value: 5.02 %). Format: functional.
Test [13] deals with MCF7. As to the kind of experiment: Induction of apoptosis in human MCF7 cells assessed as necrotic cells at 1 nM after 96 hrs by annexinV/propidium iodide staining-based flow cytometric analysis (reference value: 2.89 %). Type of test: functional.
For test [14], the system named is MCF7. Briefly: Down regulation of ABCG2 expression in human MCF7 cells at 1 nM after 96 hrs by Western blot analysis. Type of test: functional, cell-based. The essentials: as §3
Test [15] relates to MCF7. As to the kind of experiment: Cytotoxicity against ABCG2-positive human MCF7 cells at 10 nM after 96 hrs by Western blot analysis. Conditions: in the assay text read “FACS analysis” for “Western blot analysis”. Type of test: functional, cell-based. The essentials: as §2
Test [16] deals with MCF7. As to the kind of experiment: Growth inhibition of human MCF7 cells at 1 nM after 96 hrs by MTT assay. Format: functional. Conditions: MCF7, 96 h, read-out: GI.
Test [17] concerns MCF7. As to the kind of experiment: Down regulation of ABCG2 expression in human MCF7 cells at 1 nM after 96 hrs by Western blot analysis.
Test [18] concerns MCF7. As to the kind of experiment: Inhibition of PI3K-mediated Akt phosphorylation at Ser473 in human MCF7 cells at 1 nM after 6 hrs by Western blot analysis. Type of test: cell-based. The essentials:
(§4)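 MCF-7 cells (2.0 × 10^5) exposed to 1 nM for 1, 3 and 6 h; 10 μM LY294002 as positive control. RIPA lysates, 40 μg per lane, 10% SDS-PAGE and PVDF transfer. Probed overnight at 4 °C with anti-Akt and anti-phospho-Akt Ser473 (1:1000 each), with β-actin (1:10000) as loading control. ECL detection.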

Test [19] deals with MCF7. Briefly: Induction of apoptosis in human MCF7 cells assessed as viable cells at 1 nM after 96 hrs by annexinV/propidium iodide staining-based flow cytometric analysis (reference value: 89 %). Format: functional. The settings on record: MCF7, 96 h, read-out: Activity.
Test [20] has as its system MCF7. Briefly: Induction of apoptosis in human MCF7 cells assessed as early apoptotic cells at 1 nM after 96 hrs by annexinV/propidium iodide staining-based flow cytometric analysis (reference value: 3.05 %). Format: functional.
In test [21] the test system is MCF7. Briefly: Down regulation of Akt expression in human MCF7 cells at 1 nM after 6 hrs by Western blot analysis. Format: functional, cell-based. The essentials:
as §4

Test [22] has as its system MCF7. Briefly: Induction of apoptosis in human MCF7 cells assessed as PARP cleavage at 1 nM after 96 hrs by Western blot analysis. Format: functional, cell-based. The essentials: as §3
The subject of test [23] is MCF7. Briefly: Cytotoxicity against ABCG2-positive human MCF7 cells at 1 nM after 96 hrs by Western blot analysis. Type of test: functional, cell-based. Conditions: in the assay text read “FACS analysis” for “Western blot analysis”. The essentials: as §2
The next test relates to HepG2. As to the kind of experiment: Cytotoxicity against human HepG2 cells after 96 hrs by MTT assay. Type of test: functional, cell-based. The settings on record: HepG2, 96 h.

The source of these data is ChEMBL document CHEMBL2034883, “Asperjinone, a nor-neolignan, and terrein, a suppressor of ABCG2-expressing breast cancer cells, from thermophilic Aspergillus terreus” (J Nat Prod, 2012).

Active and inactive are the calls of the source. No cut-off for these calls is given here.

In the case of `CC1(C)OC1Cc1cc(CC2=C(c3ccc(O)cc3)C(=O)OC2=O)ccc1O` (configuration not stated), the outcome with MCF7 [1] was inactive.

Regarding `COC(=O)[C@@]1(Cc2ccc(O)c(CC=C(C)C)c2)OC(=O)C(O)=C1c1ccc(O)cc1`, the result in the test on MCF7 [1] was inactive.

Turning to `COC(=O)[C@]1(Cc2ccc3c(c2)C[C@H](C(C)(C)O)O3)OC(=O)C(O)=C1c1ccc(O)cc1`, the result with MCF7 [1] was inactive.

Regarding `COC(=O)[C@]1(Cc2ccc3c(c2)C[C@H](O)C(C)(C)O3)OC(=O)C(O)=C1c1ccc(O)cc1`, the result in the test on MCF7 [1] was inactive.

Take `COC(=O)c1cc(O)cc(OC)c1C(=O)c1c(O)c(Cl)c(C)c(Cl)c1O`: the outcome in the test with MCF7 [1] was inactive.

`COC(=O)c1cc(O)cc(OC)c1Oc1c(Cl)c(C)c(Cl)c(O)c1C(=O)O`: the result in the test with MCF7 [1] was inactive.

On to `COC(=O)c1cc(O)cc(OC)c1Oc1c(Cl)c(C)c(Cl)c(O)c1C(=O)OC`, for which, in the test with MCF7 [1], the result was inactive.

With `COC(=O)c1cc(O)cc(OC)c1Oc1cc(C)cc(O)c1C(=O)O`, the outcome in the test on MCF7 [1] was inactive.

For `COc1cc(COC(C)=O)cc2c1C(=O)c1c(O)cc(O)cc1C2=O`, the result in the test with MCF7 [1] was inactive.

As to `COc1cc(O)cc(C(=O)O)c1C(=O)c1c(O)c(Cl)c(C)c(Cl)c1O`, the result in the test with MCF7 [1] was inactive.

For `COc1cc(O)cc2c1C(=O)c1c(O)cc(C)cc1C2=O`, the result in the test on MCF7 [1] was inactive.

With `COc1ccc2c3c([nH]c2c1)[C@H](C=C(C)C)N1C(=O)[C@@H]2CCCN2C(=O)[C@@H]1C3` [FUMITREMORGIN], the Activity with MCF7 [2] is recorded as 0.81%.

With `CC(=O)O[C@H]1C(=O)[C@@]2(C)[C@H]([C@H](OC(=O)c3ccccc3)[C@]3(O)C[C@H](OC(=O)[C@H](O)[C@@H](NC(=O)c4ccccc4)c4ccccc4)C(C)=C1C3(C)C)[C@]1(OC(C)=O)CO[C@@H]1C[C@@H]2O` [PACLITAXEL], the Activity in the test on MCF7 [3] is 2.91%; in the test with MCF7 [4] it was 15.6%; with MCF7 [6], 1.65%; with MCF7 [7], 1.71%; in the test with MCF7 [8] it was “Dose-dependent effect”; in the test on MCF7 [9], 9.34%. Moreover, the viability at 0.01 µM in the test on MCF7 [5] was 72.1%.

Usually IC50 stands for the concentration needed to halve the response being measured. The low end stands for greater potency in that assay, the high end for weaker potency in that assay. For `C/C=C/C1=CC(=O)[C@@H](O)[C@@H]1O` [TERREIN], the Activity is 2.48% in the test on MCF7 [3]; 24% with MCF7 [4]; 8.89% in the test with MCF7 [12]; 1.89% in the test on MCF7 [13]; 0.89% in the test with MCF7 [6]; 0.77% in the test on MCF7 [7]. Also, the Activity in the test on MCF7 [20] is 29.6%; with MCF7 [8], “Dose-dependent effect”; in the test with MCF7 [9], 7.92%. Moreover, the outcome with MCF7 [10], in the test with MCF7 [14], in the test with MCF7 [15], in the test on MCF7 [17], in the test on MCF7 [21] and in the test with MCF7 [22] was Active. For the same compound, in the test with MCF7 [23], the outcome was Active. Further, the values for the IC50 in the test on PANC-1, in the test with MCF7 [11] and in the test on HepG2 were 9.8 µM, 1.1 nM and 66.8 nM, respectively. Besides, the inhibition of growth at 0.001 µM with MCF7 [16] is 70%. The viability at 0.01 µM in the test on MCF7 [5] stood at 65.6%. The inhibition result in the test with MCF7 [18] is “Active”. In addition, in the test on MCF7 [19], the viability at 0.001 µM worked out at 59.7%.
